A selection: hits, their analogues and other compounds. The true share with any hit is near 0.86%.
TNAP inh hi DEA – inhibitors of human TNAP at high phosphate acceptor concentration; inhibition, % at 20 µM; purified TNAP, CDP-star luminescence, 1 M DEA; P05186; AID 1135; hit rate 0.03% among 200,000;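 active = over 50% inhibition of tissue-nonspecific alkaline phosphatase at 20 µM in the single-dose screen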
TNAP act hi DEA – increases human TNAP activity under high phosphate acceptor concentration; P05186; purified TNAP, CDP-star luminescence, 1 M DEA, 30 min; hits give high values; 0 = EDTA background, 1 = DMSO-only activity; activation factor at 20 µM; 200,000 tested, under 10 active; AID 1136;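 active = activation factor at least 2 at 20 µM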
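Dosing: 20 µM single point. System: human TNAP. Amount: TNAP 1/800 final. Incubation: 30 min, room temperature. Read-out: TNAP activation factor scaled between EDTA and DMSO control wells. Signal: luminescence from CDP-star hydrolysis. Medium: 1 M DEA, pH 9.8, Mg2+, Zn2+. Control set: EDTA negative control, DMSO positive control.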
p97 inhibitor – human p97 ATPase inhibition; P55072; recombinant p97 ATPase, Kinase-Glo ATP luminescence, 3 h; inhibition, % at 8 µM; hit rate 0.42% among 220,000; in the data active = inhibition above about 15%
TNAP inh no acc – inhibitors of human TNAP without phosphate acceptor | P05186 | purified TNAP, CDP-star luminescence, 30 min | inhibition, % at 20 µM | hit rate 0.26% among 200,000 | AID 1012;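 active = tissue-nonspecific alkaline phosphatase inhibition above about 50% at 20 µM in the single-dose screen, limit read from the data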
Redox H2O2 prof – compounds producing H2O2 with reducing agent – biochemical, NIH compound library profiling, artefact control for MLSCN library redox annotation, primary screen | DTT-dependent redox cycling H2O2, phenol red/HRP absorbance; 100% = 100 µM peroxide control, 0% = buffer | activation, % at 10 µM | hit rate 0.03% among 200,000;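 active = activation of at least 50% relative to the plate's high and low controls in the primary single-dose screen; inactive = activation below 50%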;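 note: compound incubated with DTT at 0.8 mM final as the reducing agent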
PERK inhibitor – inhibitors of human PERK kinase. CHO PERK-DD fusion, SEAP luminescence translation reporter. inhibition, % at 5.6 µM. hit rate 0.17% among 220,000. AID 1416;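 active = inhibition above the mean inhibition of all tested compounds plus 3 SD, set separately per screening campaign, cut at about 2.9% in these data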;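 note: PERK kinase domain activated by AP20187 dimerizer at 100 nM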
p97 inh conf – confirmation of human p97 ATPase inhibitors. shares compounds with p97 inhibitor. recombinant p97 ATPase, Kinase-Glo ATP luminescence. inhibition, % at 8 µM. hit rate 44% among 760. AID 1517;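 active = percent inhibition of p97 ATPase above a set limit, the primary screen's mean plus 3 SD, cut at about 15% in these data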
Numbers stand for hits; n = inactive; x = no result given.

SMILES | TNAP inh hi DEA | TNAP act hi DEA | p97 inhibitor | TNAP inh no acc | Redox H2O2 prof | PERK inhibitor | p97 inh conf
CC(C)CCOC(=O)c1c(N)n(CC2CCCO2)c2nc3ccccc3nc12 (stereo not given) | n | n | n | n | n | n | x
CN1CCN(c2ncc(C=O)s2)CC1 | n | n | n | n | n | n | x
CSc1ccc(C(=O)C2CCCN(Cc3cnc(SC)nc3)C2)cc1 (stereo not given) | n | n | n | n | n | n | x
COc1cc(C(c2c(C)[nH]n(-c3ccccc3)c2=O)c2c(C)[nH]n(-c3ccccc3)c2=O)cc(OC)c1OC | n | n | 20.3 | n | n | n | n
CC(C)OC(=O)c1c(N)n(CC2CCCO2)c2nc3ccccc3nc12 (stereo not given) | n | n | 26.5 | n | n | n | n
OC(c1ccccc1)(c1ccc(Cl)cc1)C1CN2CCC1CC2 (stereo not given) | x | x | 16.2 | x | x | n | n
CCCCC(CC)COCCCN=Cc1c(O)[nH]c(=S)[nH]c1=O (stereo not given) | x | x | n | x | x | n | x

Source: PubChem (several laboratories)
